Our source for the MIC, Activity and inhibition values is ChEMBL document CHEMBL4706572, “Benzyl and benzoyl benzoic acid inhibitors of bacterial RNA polymerase-sigma factor interaction” (Eur J Med Chem, 2020).

The subject of experiment [1] is Streptococcus pneumoniae. Nature of the experiment: Antibacterial activity against Streptococcus pneumoniae ATCC 49619 after 20 hrs by CLSI based-broth microdilution method. In kind it is functional. In short, it runs like this: (§1)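 Streptococci tested in Brain Heart Infusion broth. Two-fold dilutions from 256 to 0.5 μg/mL, inoculum approx. 5 × 10^5 CFU/mL. Incubated 20 h at 37 °C. MIC is the lowest concentration without visible growth.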
A general note: Broth dilution looks for growth in wells or tubes with falling amounts of substance.

In experiment [2] the test system is Staphylococcus aureus. Nature of the experiment: Antibacterial activity against Staphylococcus aureus ATCC 25923 after 20 hrs by CLSI based-broth microdilution method. The format is functional. The gist of the method:
(§2)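 Broth microdilution in cation-adjusted Mueller-Hinton broth. Two-fold serial dilutions from 256 μg/mL down to 0.5 μg/mL. Inoculum approx. 5 × 10^5 CFU/mL. Incubated 20 h at 37 °C. MIC taken as the lowest concentration with no observable growth.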

In experiment [3] the test system is Staphylococcus aureus. Nature of the experiment: Antibacterial activity against Staphylococcus aureus ATCC 29213 after 20 hrs by CLSI based-broth microdilution method. In kind it is functional. In short, it runs like this: as §2
Experiment [4] relates to Enterococcus faecalis. Nature of the experiment: Antibacterial activity against Enterococcus faecalis ATCC 19433 after 20 hrs by CLSI based-broth microdilution method. The format is functional. In short, it runs like this:
(§3)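 Broth microdilution MIC. Two-fold serial dilutions from 256 μg/mL down to 0.5 μg/mL. Inoculum approx. 5 × 10^5 CFU/mL. Read after 20 h at 37 °C. MIC is the lowest concentration with no observable growth.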

Experiment [5] concerns Staphylococcus epidermidis. Put plainly: Antibacterial activity against Staphylococcus epidermidis ATCC 12228 after 20 hrs by CLSI based-broth microdilution method. In kind it is functional. In short, it runs like this: as §2
A short description of experiment [6]: Antibacterial activity against Staphylococcus saprophyticus ATCC 15305 after 20 hrs by CLSI based-broth microdilution method. In kind it is functional, Staphylococcus saprophyticus subsp. saprophyticus. In short, it runs like this: as §2
The test system of experiment [7] is Streptococcus pyogenes. Nature of the experiment: Antibacterial activity against Streptococcus pyogenes ATCC 19615 after 20 hrs by CLSI based-broth microdilution method. The format is functional. The gist of the method: as §1
The subject of experiment [8] is Streptococcus agalactiae. Nature of the experiment: Antibacterial activity against Streptococcus agalactiae ATCC 12386 after 20 hrs by CLSI based-broth microdilution method. In kind it is functional. The gist of the method:
as §1

Experiment [9] concerns Clostridioides difficile. Nature of the experiment: Antibacterial activity against Clostridium difficile ATCC 9689 assessed as reduction in bacterial toxin A production at sub-inhibitory concentration incubated for 48 hrs under anaerobic condition by ELISA. In kind it is functional, organism-based. To be noted: ATCC 9689 = DSM 1296. In short, it runs like this: (§4)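 Incubated anaerobically at 37 °C for 48 h. Supernatants cleared at 10,000 × g for 2 min. TcdA and TcdB quantified by commercial ELISA, normalized to drug-free control. Duplicate, with technical and biological repeats.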

Experiment [10] has as its system Clostridioides difficile. Nature of the experiment: Antibacterial activity against Clostridium difficile ATCC 9689 assessed as reduction in bacterial toxin B production at sub-inhibitory concentration incubated for 48 hrs under anaerobic condition by ELISA. The format is functional, organism-based. To be noted: ATCC 9689 = DSM 1296. In short, it runs like this:
as §4
In general terms: ELISA stands for enzyme-linked immunosorbent assay.

Experiment [11] relates to Clostridioides difficile. Put plainly: Antibacterial activity against Clostridium difficile ribotype 002 assessed as reduction in bacterial toxin A production at sub-inhibitory concentration incubated for 48 hrs under anaerobic condition by ELISA. The format is functional, organism-based. In short, it runs like this: as §4
Experiment [12] relates to Clostridioides difficile. Put plainly: Antibacterial activity against Clostridium difficile ribotype 002 assessed as reduction in bacterial toxin B production at sub-inhibitory concentration incubated for 48 hrs under anaerobic condition by ELISA. The format is functional, organism-based. The gist of the method: as §4
Experiment [13] deals with Clostridioides difficile. Nature of the experiment: Antibacterial activity against Clostridium difficile ribotype 027 assessed as reduction in bacterial toxin A production at sub-inhibitory concentration incubated for 48 hrs under anaerobic condition by ELISA. In kind it is functional, organism-based. In short, it runs like this:
as §4

The test system of experiment [14] is Clostridioides difficile. Nature of the experiment: Antibacterial activity against Clostridium difficile ribotype 027 assessed as reduction in bacterial toxin B production at sub-inhibitory concentration incubated for 48 hrs under anaerobic condition by ELISA. The format is functional, organism-based. The gist of the method: as §4
Experiment [15] deals with Bacillus subtilis. Put plainly: Antibacterial activity against Bacillus subtilis BS1048 after 20 hrs by CLSI based broth microdilution method. The format is functional. The gist of the method:
as §3

The subject of experiment [16] is Bacillus subtilis. Put plainly: Inhibition of GFP-fused RNAP subunit beta' interaction with sigma factor A in Bacillus subtilis BS1048 assessed as nucleoid delocalization at half MIC incubated for 15 mins by confocal microscopy. The gist of the method:
(§5)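 B. subtilis BS1048 (RpoC-GFP) grown from a single colony in LB at 37 °C to OD600 ~0.6. […] Cells mounted on 1.2% agarose under a coverslip and imaged by confocal microscopy with a 63×/1.3 oil objective for RNAP-GFP localization relative to the nucleoid.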

The test system of experiment [17] is Bacillus subtilis. Nature of the experiment: Inhibition of GFP-fused RNAP subunit beta' interaction with sigma factor A in Bacillus subtilis BS1048 assessed as alteration in transcriptional complex localization by measuring diffusion of fluorescent signal into cytosol at 1 to 2 times MIC incubated for 15 mins by confocal microscopy. In kind it is subcellular. The gist of the method:
as §5

Experiment [18] concerns Staphylococcus aureus. Put plainly: Inhibition of RNAP/sigma factor interaction in Staphylococcus aureus ATCC 29213 assessed as total DNA level at 1/4 to 1/8 times MIC by fluorimetric method. The gist of the method:
(§6)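 S. aureus ATCC 29213 master culture started at OD600 0.1 at 37 °C with shaking at 175 rpm. At OD600 0.2 it was split and given compound or control at ¼ and ⅛ MIC, plus a drug-free culture. Cells harvested when the control reached OD600 0.6, with volumes normalized to OD600 0.6 equivalent. DNA and RNA measured by Qubit fluorometry, protein by BCA; triplicate.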

The subject of experiment [19] is Staphylococcus aureus. Put plainly: Inhibition of RNAP/sigma factor interaction in Staphylococcus aureus ATCC 29213 assessed as reduction in total RNA level by fluorimetric method. The gist of the method: as §6
The test system of experiment [20] is Staphylococcus aureus. Put plainly: Inhibition of RNAP/sigma factor interaction in Staphylococcus aureus ATCC 29213 assessed as reduction in total protein level at 1/4 to 1/8 times MIC by fluorimetric method.

As usually defined, the MIC is the smallest concentration in the dilution series that meets the test's criterion for growth inhibition. A high value points to a need for much substance.

Values after ≈ are worked out from the molar mass of the structure shown. Active and inactive are the calls of the source.

As for `O=C(O)c1ccc(C(F)(F)F)cc1C(=O)c1ccc(Sc2ccc(Cl)c(Cl)c2)c([N+](=O)[O-])c1`, the MIC in experiment [1] was 2 µg/mL (≈ 3.87 µM); in [2], 4 µg/mL (≈ 7.75 µM); in experiment [3] it was 4 µg/mL (≈ 7.75 µM); in experiment [4], 8 µg/mL (≈ 15.5 µM); in [5], 0.5 µg/mL (≈ 0.968 µM); in experiment [6], 1 µg/mL (≈ 1.94 µM). For the same compound, the MIC in [7] turned out to be 4 µg/mL (≈ 7.75 µM); in experiment [8], 4 µg/mL (≈ 7.75 µM); in experiment [15], 2 µg/mL (≈ 3.87 µM). The Activity entry in experiment [9], in experiment [10], in experiment [11], in experiment [12], in [13] and in [14] was “Dose-dependent effect” each time. Also, the inhibition result in [16], in experiment [17] and in experiment [20] was “Active” throughout. Also, the inhibition result in [18] is “inactive”. Further, in experiment [19], the inhibition entry was “Dose-dependent effect”.
